HKDC1 act: increases human hexokinase HKDC1 activity | Q2TB90 | recombinant HKDC1, G6PDH/diaphorase resazurin fluorescence; hits give low values | activity change, negative = activation, % at 20 µM | actives 0.056% (n = 340,000) | AID 493187;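 active = activation of 40% or more at 20 µM, a change of -40% or lower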
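system = in-house human HKDC1 enzyme, G6PDH and diaphorase coupling enzymes | amount = HKDC1 5 µg/mL | measured by = resorufin fluorescence from 100 µM resazurin, NADP 1 mM, Ex 525/Em 613 nm | times = enzyme reaction 90 min, room temperature, in dark | doses = single compound dose of 20 µM, 1% DMSO final | medium = Tris/MgCl2 buffer, pH 8.0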
Hits are given with their value. Not all results are given here.

How did CSc1nc(N(CCO)CCO)c2sc3nc(-c4ccco4)c4c(c3c2n1)CCC4 do in these assays?
HKDC1 act: inactive

What do the screens show for `Cc1nc2sc3c(NCc4ccco4)ncnc3c2c2c1COC(C)(C)C2`?
HKDC1 act: inactive

Results for O=C(COc1ccccc1/C=C\c1[nH]c(=O)[nH]c(=O)c1[N+](=O)[O-])Nc1ccccc1 ?
HKDC1 act: inactive

What do the screens show for `O=C1NC(=S)S/C1=C\C=C\c1ccc([N+](=O)[O-])o1`?
HKDC1 act: inactive

How did CCOC(=O)c1ccc(NC(=O)CSc2ccc(-c3ccccn3)nn2)cc1 do in these assays?
HKDC1 act: inactive

Results for O=C1NN(c2cccc(Br)c2)C(=O)/C1=C/c1ccc(-c2cc([N+](=O)[O-])ccc2O)o1 ?
HKDC1 act: inactive

Results for O=C1C(Cl)=C(N2CCN(c3ccccc3[N+](=O)[O-])CC2)C(=O)c2ccccc21 ?
HKDC1 act: inactive

How did Cc1ccc(S(=O)(=O)N(C(=O)c2ccco2)c2cc3sc(=O)oc3c3ccccc23)cc1 do in these assays?
HKDC1 act: inactive

How did C=CCn1c(SCC(=O)Nc2sc3c(c2C#N)CCC(C)C3)nc2cc(C(=O)O)ccc2c1=O (configuration not stated) do in these assays?
HKDC1 act: inactive

How did COC(=O)c1ccc(NCc2c(O)ccc(O)c2Br)cc1Cl do in these assays?
HKDC1 act: inactive

How did O=C(O)CCCN1C(=O)/C(=C\C(Cl)=C\c2ccccc2)SC1=S do in these assays?
HKDC1 act: inactive

What do the screens show for `O=C(/C=C/c1cccc([N+](=O)[O-])c1)c1ccc([N+](=O)[O-])o1`?
HKDC1 act: inactive

How did O=c1oc2cc(Oc3c([N+](=O)[O-])cc(C(F)(F)F)cc3[N+](=O)[O-])ccc2c2c1CCCC2 do in these assays?
HKDC1 act: inactive

What do the screens show for `Cc1cc(C)nc(Nc2n[nH]c(-c3ccc(C(C)(C)C)cc3)n2)n1`?
HKDC1 act: -51

How did CC(NC1=CC(=O)c2cccnc2C1=O)C(O)c1ccccc1 (configuration not stated) do in these assays?
HKDC1 act: inactive

Results for O=C(c1ccccc1)c1n[nH]c(-c2ccccc2)cc1=O ?
HKDC1 act: -42

Results for Cn1cnnc1SC1c2cccc3cccc(c23)C1NS(=O)(=O)c1ccccc1 (configuration not stated) ?
HKDC1 act: -49

How did Cc1cc(C(=O)COC(=O)c2cc(O)c3ccccc3c2O)c(C)n1CC1CCCO1 (configuration not stated) do in these assays?
HKDC1 act: inactive

What do the screens show for `Oc1c(Br)cc(Br)cc1/C=N/c1nc2c(s1)CCCC2`?
HKDC1 act: inactive

How did CC1CCCN(C(=O)COC(=O)c2cc([N+](=O)[O-])ccc2N2CCOCC2)C1 (configuration not stated) do in these assays?
HKDC1 act: inactive

What do the screens show for `CCc1nc2c(c(=O)c3ccccc3n2C)c(=O)n1-c1ccc(F)cc1`?
HKDC1 act: inactive

How did CCCC(NC(=O)Cc1c(C)c2cc3c(C)c(C)oc3c(C)c2oc1=O)C(=O)N[C@@H](Cc1ccccc1)C(=O)O (some centres not stated) do in these assays?
HKDC1 act: inactive

How did COCCNc1ccc([N+](=O)[O-])cc1C(=O)Nc1cccc(C)n1 do in these assays?
HKDC1 act: -58

Results for Cc1ccc(C(=O)c2coc3c2C(=O)C(=O)c2ccccc2-3)cc1 ?
HKDC1 act: inactive

How did O=C(N/N=C/c1ccc[nH]1)c1sc2ccccc2c1Cl do in these assays?
HKDC1 act: -42

How did O=C(O)c1ccc(N2C(=O)/C(=C/c3ccc(-c4ccc([N+](=O)[O-])cc4)o3)C=C2c2ccccc2)cc1 do in these assays?
HKDC1 act: inactive

How did Cc1cc(/C=C\c2ccc3cc(N(C)C)ccc3[n+]2C)c(C)n1-c1ccccc1 do in these assays?
HKDC1 act: inactive

What do the screens show for `CN(C)c1ccc(C=c2c3ccccc3n3c2cc(-c2ccccc2)[n+]3C)cc1`?
HKDC1 act: inactive

What do the screens show for `Cc1ccccc1NC1=C/C(=N\S(=O)(=O)c2cccs2)c2ccccc2C1=O`?
HKDC1 act: inactive

What do the screens show for `COc1ccc(-c2oc(NC(=O)CCl)c(C#N)c2-c2ccc(OC)cc2)cc1`?
HKDC1 act: inactive

Results for Cc1ccc(S(=O)(=O)/N=C2/C=C(Sc3ncn[nH]3)C(=O)c3ccccc32)cc1 ?
HKDC1 act: inactive

What do the screens show for `CCN(CC)c1ccc(NC(=O)c2ccccc2Br)cc1S(=O)(=O)Nc1ccccc1OC`?
HKDC1 act: -43

What do the screens show for `CC1(OC(=O)CCc2ccccc2)C(=O)C=C2C=C(c3ccc(C#N)cc3)N(Cc3ccccc3)C=C2C1=O` (configuration not stated)?
HKDC1 act: inactive

Results for O=C(O)c1cc(O)c2c(c1)[C@@H]([C@H]1c3cc(C(=O)O)cc(O)c3C(=O)c3c(O[C@@H]4O[C@H](CO)[C@@H](O)[C@H](O)[C@H]4O)cccc31)c1cccc(OC3O[C@H](CO)[C@@H](O)[C@H](O)[C@H]3O)c1C2=O (some centres not stated) ?
HKDC1 act: inactive

What do the screens show for `COC(=O)CCC(=O)OC1(C)C(=O)C2=CN(CC3CC3)C(c3ccc(OC)cc3)=CC2=C(Br)C1=O` (configuration not stated)?
HKDC1 act: inactive

What do the screens show for `O=C(COC(=O)c1n[nH]c2ccccc12)c1cccc(Br)c1`?
HKDC1 act: inactive

Results for CC(NNC(=S)N1CCN(c2ccccn2)CC1)c1nccc2ccccc12 (configuration not stated) ?
HKDC1 act: -42

How did C=CC(=O)N1C/C(=C/c2ccccc2)C(=O)/C(=C\c2ccccc2)C1 do in these assays?
HKDC1 act: inactive

Results for Cc1ccc(N=C2C(=S)N(c3ccc(C)cc3)C(=N)N2/N=C/c2ccc(Cl)cc2)cc1 ?
HKDC1 act: -119

Results for O=C1c2ccc3c4c(ccc(c24)C(=O)N1c1ccc(O)cc1)C(=O)N(c1ccc(O)cc1)C3=O ?
HKDC1 act: inactive

How did Nc1nc(Cl)c(N)c(NCC2(CO)CC(CCc3ccccc3)C2)n1 (configuration not stated) do in these assays?
HKDC1 act: inactive

What do the screens show for `CC(=O)Nc1ccc(S(=O)(=O)NCCC(=O)OC(C)C(=O)c2ccc(C)cc2)cc1` (configuration not stated)?
HKDC1 act: inactive

What do the screens show for `C=CCNC(=S)N/N=C(\C)c1ccccn1`?
HKDC1 act: -44

How did COc1ccccc1NC(=S)NN=C(C)c1ccccn1 do in these assays?
HKDC1 act: -41

What do the screens show for `COc1ccc(N=c2ssnc2Cl)cc1`?
HKDC1 act: -55

What do the screens show for `CC(C(=O)O)N1C(=O)/C(=C/C=C/c2ccco2)SC1=S` (configuration not stated)?
HKDC1 act: inactive

How did N#CC(C#N)=Cc1cc2ccccc2nc1N1CCCCC1 do in these assays?
HKDC1 act: inactive

How did Cc1nc2c(O)c3c(c(O)c2nc1C)C1C=CC3CC1 do in these assays?
HKDC1 act: inactive

What do the screens show for `O=c1cc(O)c2sc(Nc3ccc(F)c(Cl)c3)nc2[nH]1`?
HKDC1 act: inactive

How did CCCC[n+]1c2ccccc2cc2ccccc21 do in these assays?
HKDC1 act: inactive

How did Cc1ccc2oc(C(=O)N3CCC(N4CCSCC4)CC3)c(C)c2c1 do in these assays?
HKDC1 act: inactive

How did COc1ccc(N(CCCN2C(=O)c3cccc4cccc(c34)C2=O)C(=O)c2cccnc2)cc1 do in these assays?
HKDC1 act: inactive

What do the screens show for `c1ccc2oc(C3=NNC(=NC4CC4)SC3)cc2c1`?
HKDC1 act: -47

Results for CCCCCCCCCC(=O)NNC(=O)c1c(O)c2ccccc2n(CC)c1=O ?
HKDC1 act: -41

Results for C=CC1=C(C(=O)O)N2C(=O)C(NC(=O)Cc3ccccc3)C2SC1 (configuration not stated) ?
HKDC1 act: inactive

How did C[n+]1c(-c2ccccc2)cc2c(=Cc3ccc([N+](=O)[O-])cc3)c3ccccc3n21 do in these assays?
HKDC1 act: inactive

Screening data as filed in PubChem.
